The text below walks through data of ChEMBL document CHEMBL4396944, “A fluorogenic H2S-triggered prodrug based on thiolysis of the NBD amine” (Bioorg Med Chem Lett, 2019).

In general, solubility refers to the concentration that dissolves in the medium under given conditions. What is called MIC is the smallest concentration in the dilution series that meets the test's criterion for growth inhibition.

Data set [1] concerns Escherichia coli. In words: Antibacterial activity against Escherichia coli BL21(DE3) incubated for 12 hrs by UV-Vis spectrophotometric analysis. The class given is functional, organism-based. The method in brief:
(§1)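 E. coli grown in LB medium with the prodrug added, alone or together with 50 µM Na2S (H2S source) or 5 mM L-Cys. Cultures were incubated for 12 h, at 37 °C where stated, and growth was read as OD600 per sample. Controls: Na2S or L-Cys alone, and 30 nM NBD-SH by-product.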

For data set [2], the system named is Escherichia coli. The data set can be described thus: Antibacterial activity against Escherichia coli BL21(DE3) at lower concentration incubated for 12 hrs by UV-Vis spectrophotometric analysis. Type of data set: functional, organism-based. The method in brief: as §1
Data set [3] can be described thus: Solubility of compound in 20 mM PBS buffer at pH 7.4 in presence of Na2S by UV-Vis spectrophotometric analysis. Type of data set: physicochemical.
The nature of data set [4]: Prodrug activation in pH 7.4 PBS buffer assessed as ciprofloxacin formation by measuring increase in fluorescence at 5 uM in presence of Na2S at 415 nanometer by fluorescence assay relative to control. As to conditions: pH 7.4, 5 µM. The method in brief: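 Prodrug at 5 µM mixed with Na2S (100 µM) in PBS; fluorescence spectra recorded over time, excitation 280 nm. Emission at 415 nm plotted against time and fitted to give k_obs. Repeated at several Na2S concentrations; slope of k_obs versus [Na2S] gives k2.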

Data set [5] in a line: Prodrug activation in pH 7.4 PBS buffer assessed as formation of ciprofloxacin by measuring reaction rate constant at 5 uM in presence of Na2S by fluorescence assay. The following applies: pH 7.4, 5 µM. The method in brief:
(§2)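 Fluorescence spectra over time of 5 µM prodrug with 100 µM Na2S in PBS, excitation 280 nm; emission at 415 nm versus time fitted to give kobs; kobs plotted against Na2S concentration, slope of linear fit gives k2.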

Data set [6] can be described thus: Prodrug activation in pH 7.4 PBS buffer at 5 uM incubated for 30 mins in presence of Cys by fluorescence assay. The following applies: pH 7.4, 0.5 h. The method in brief:
(§3)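 Fluorescence of prodrug checked in PBS after exposure to millimolar biothiols, 10 mM GSH or 5 mM Cys.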

The nature of data set [7]: Prodrug activation in pH 7.4 PBS buffer at 5 uM incubated for 30 mins in presence of GSH by fluorescence assay. The following applies: pH 7.4, 0.5 h. The procedure, abridged:
as §3

Data set [8] can be described thus: Prodrug activation in pH 7.4 PBS buffer at 5 uM incubated for 30 mins in presence of 50 to 200 uM H2O2 by fluorescence assay. The following applies: pH 7.4, 0.5 h. The procedure, abridged: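 Fluorescence of prodrug read in PBS after exposure to a range of H2O2 concentrations up to 200 µM.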
Data set [9] relates to Escherichia coli. The data set can be described thus: Antibacterial activity against Escherichia coli BL21(DE3) at 30 nM incubated for 12 hrs by UV-Vis spectrophotometric analysis. Type of data set: functional, organism-based. The procedure, abridged:
(§4)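 E. coli cultured in LB medium with additions of 30 nM prodrug, 30 nM NBD-SH, 50 µM Na2S, 5 mM L-Cys, or combinations (Na2S or L-Cys plus 30 nM prodrug); incubated 12 h, then bacterial density read as OD600.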

The test system of data set [10] is Escherichia coli. The data set can be described thus: Antibacterial activity against Escherichia coli BL21(DE3) at 30 nM incubated for 12 hrs in presence of GSH by UV-Vis spectrophotometric analysis. Type of data set: functional, organism-based.
For data set [11], the system named is Escherichia coli. In words: Antibacterial activity against Escherichia coli BL21(DE3) at 30 nM incubated for 12 hrs in presence of H2S by UV-Vis spectrophotometric analysis. Type of data set: functional, organism-based. The procedure, abridged: as §4
For data set [12], the system named is Escherichia coli. The data set can be described thus: Antibacterial activity against Escherichia coli BL21(DE3) at >0.2 uM incubated for 12 hrs by UV-Vis spectrophotometric analysis. The class given is functional, organism-based.
Data set [13] relates to Escherichia coli. The data set can be described thus: Antibacterial activity against Escherichia coli BL21(DE3) incubated for 12 hrs in presence of Na2S by UV-Vis spectrophotometric analysis. The class given is functional. The procedure, abridged: as §4
Data set [14] can be described thus: Prodrug activation in pH 7.4 PBS buffer assessed as absorption peak for ciprofloxacin formation at 10 uM in presence of Na2S by UV-Vis spectrophotometric analysis. The following applies: pH 7.4, 10 µM. The method in brief: (§5)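 Absorption spectra recorded over time for 10 µM prodrug with 200 µM Na2S in 50 mM PBS, pH 7.4; bands followed at 350, 490 and new 530 nm; kinetics followed by intensity at 560 nm.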

Data set [15] can be described thus: Prodrug activation in pH 7.4 PBS buffer assessed as absorption peak for NBD fluorophore formation at 10 uM in presence of Na2S by UV-Vis spectrophotometric analysis. The following applies: pH 7.4, 10 µM. The method in brief: as §5
The nature of data set [16]: Prodrug activation in pH 7.4 PBS buffer assessed as ciprofloxacin formation by measuring increase in fluorescence at 5 uM in presence of Na2S at 415 nanometer by fluorescence assay. The following applies: pH 7.4, 5 µM, TDE = time-dependent effect. The procedure, abridged: as §2
The test system of data set [17] is Escherichia coli. The data set can be described thus: Antibacterial activity against Escherichia coli BL21(DE3) incubated for 12 hrs in presence of L-Cys by UV-Vis spectrophotometric analysis. Type of data set: functional, organism-based. The method in brief: as §4
Data set [18] is described as follows: Prodrug activation in pH 7.4 PBS buffer assessed as second order rate constant at 10 uM in presence of Na2S by UV-Vis spectrophotometric analysis. The following applies: pH 7.4, 10 µM.

The source made the active and inactive calls.

For the molecule `O=[N+]([O-])c1ccc(S)c2nonc12`, the outcome in the data set on Escherichia coli [1] and in the data set with Escherichia coli [2] was inactive.
On to `O=C(O)c1cn(C2CC2)c2cc(N3CCN(c4ccc([N+](=O)[O-])c5nonc45)CC3)c(F)cc2c1=O`, for which the solubility in [3] worked out at 17 µM. In [4], the “fold change (FC)” value was found to be 62. Besides, the K in data set [5] was found to be 12 M⁻¹ s⁻¹. In addition, the Drug metabolism entry is reported as “Metabolite_Notdetected” in [6], “Metabolite_Notdetected” in [7], “Metabolite_Notdetected” in data set [8] and “Tde” in [16]. The outcome in the data set with Escherichia coli [9] and in the data set on Escherichia coli [10] was inactive. For the same molecule, the result in the data set with Escherichia coli [11], in the data set with Escherichia coli [12], with Escherichia coli [2] and in the data set with Escherichia coli [17] was Active. In the data set with Escherichia coli [13], the MIC amounted to 0.03 µM. Besides, the Activity turned out to be 350 nm in data set [14] and 490 nm in data set [15]. For the same molecule, in data set [18], the k2 was 12.9 M⁻¹ s⁻¹.
